Measurements published in ChEMBL document CHEMBL5653624 (Biochem Pharmacol, 2016).
The source made the active and inactive calls. The rule behind the calls is not given here.

Experiments:
[1] = molecular target: T1, Histone deacetylase 3 (Mus musculus) (UniProt O88895); assay: Inhibition of HDAC3 in mouse RAW264.7 cells assessed as effect on histone H3 peptide (KQLATKAAR) acetylation measured after 20 hrs by LC-MS/MS analysis; format: cell-based
T1 sequence (whole entry): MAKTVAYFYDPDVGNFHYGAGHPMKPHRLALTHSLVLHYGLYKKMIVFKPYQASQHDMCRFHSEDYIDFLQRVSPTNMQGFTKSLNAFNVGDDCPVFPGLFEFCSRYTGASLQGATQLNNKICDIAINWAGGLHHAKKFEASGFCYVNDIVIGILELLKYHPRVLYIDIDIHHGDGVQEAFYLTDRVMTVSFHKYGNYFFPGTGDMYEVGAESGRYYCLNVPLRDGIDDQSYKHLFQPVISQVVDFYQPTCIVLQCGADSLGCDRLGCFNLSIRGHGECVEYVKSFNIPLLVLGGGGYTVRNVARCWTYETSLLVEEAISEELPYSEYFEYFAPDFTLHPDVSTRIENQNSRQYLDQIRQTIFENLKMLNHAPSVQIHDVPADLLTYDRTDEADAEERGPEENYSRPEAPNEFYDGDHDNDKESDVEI
Outline: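 Histones from RAW 264.7 (20 h treatment) run on 15% SDS-PAGE (7 μg), Coomassie-stained H3/H4 bands excised, destained, and chemically acetylated with acetic anhydride-d6 in 1 M ammonium bicarbonate; endogenous lysine acetylation ratio derived by mass spectrometry from deuterated versus non-deuterated acetyl mass difference.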

[2] = test system: HASMC; assay: Antiinflammatory activity in HASMC cells assessed as effect on LPS/IFNgamma-induced TNFalpha gene expression at 2 uM […] and measured after 4 hrs by RT-qPCR analysis; format: functional, cell-based; conditions: Homo sapiens
Outline: (§1)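 HBE cells (passage 73–103) or immortalized hASM cells (2–3 donors, passage 27–35), serum-starved. Then 2 μM RGFP966 for 20 h, with LPS/IFNγ for the last 4 h. Total RNA isolated; RT-qPCR by 2−ΔΔCt, fold change versus LPS/IFNγ control. Mean ± SD of 3–5 independent experiments.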

[3] = Cytotoxicity against HBE cells assessed as reduction in cell viability at 2 uM measured after 20 hrs by MTS assay; format: toxicity, cell-based; conditions: human
Outline: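 MTS viability assay. RAW 264.7 cells seeded at 25,000 cells/cm2; HBE and hASM cells at 70% confluency and serum-starved for 24 h. Exposure for 20 h with LPS/IFNγ stimulation. MTS reagent added for 1 h at 37 °C in the dark, absorbance read at 490 nm. LPS/IFNγ-stimulated cells without inhibitor set at 100%.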

[4] = molecular target: T1, Histone deacetylase 3 (Mus musculus); assay: Inhibition of HDAC3 in mouse RAW264.7 cells assessed as effect on histone H4 acetylation measured after 20 hrs by Western blot analysis; format: cell-based
Outline: (§2)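 Histones extracted from RAW 264.7 cells after 20 h inhibitor treatment, protein quantified by micro BCA (BSA standard), and H3 and H4 acetylation assessed by Western blot versus vehicle-treated cells.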

[5] = molecular target: T1, Histone deacetylase 3 (Mus musculus); assay: Effect on HDAC3 nuclear localization in LPS/IFNgamma-stimulated mouse RAW264.7 cells preincubated for 20 hrs followed by LPS/IFNgamma stimulation and measured after 1 hr by Hoechst staining based confocal laser scanning microscopy; format: cell-based
Outline: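 RAW 264.7 cells at 20,000 cells/cm2 received 1 μM RGFP966 for 20 h, then 1 h LPS/IFNγ. Fixed in 4% formaldehyde, permeabilized with 0.25% Triton X-100, blocked with 5% BSA. Primary antibodies 2 h at 4 °C, AlexaFluor secondaries 1 h, Hoechst nuclear stain. Confocal imaging at 630×; 4 independent experiments.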

[6] = molecular target: T1, Histone deacetylase 3 (Mus musculus); assay: Inhibition of HDAC3 in mouse RAW264.7 cells assessed as effect on LPS/IFNgamma-induced IkappaBalpha activation preincubated for 20 hrs followed by LPS/IFNgamma stimulation and measured after 1 hr by Western blot analysis; format: cell-based
[7] = test system: RAW264.7; assay: Antiinflammatory activity in mouse RAW264.7 cells assessed as effect on LPS/IFNgamma-induced iNOS gene expression at 1 uM preincubated for 20 hrs followed by LPS/IFNgamma stimulation and measured after 4 hrs by RT-qPCR analysis; format: functional, cell-based; conditions: time 24.0 hrs
Outline: (§3)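 RAW 264.7 macrophages in DMEM/10% FBS received 1 μM RGFP966 for 20 h, with LPS/IFNγ for the last 4 h. Washed with cold DPBS, total RNA isolated, integrity checked by 28S/18S. RT-qPCR by comparative Ct (2−ΔΔCt), fold change versus LPS/IFNγ control. Mean ± SD of 3–5 independent experiments.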

[8] = test system: HASMC; assay: Antiinflammatory activity in HASMC cells assessed as effect on LPS/IFNgamma-induced IL-1beta gene expression at 2 uM […] by RT-qPCR analysis; format: functional, cell-based; conditions: Homo sapiens; outline: as §1
[9] = test system: HBE; assay: Antiinflammatory activity in HBE cells assessed as up regulation of LPS/IFNgamma-induced IL-6 gene expression at 2 uM […] by RT-qPCR analysis; format: functional, cell-based; conditions: Homo sapiens; outline: as §1
[10] = test system: Lung; assay: Antiinflammatory activity in C57bl/6 mouse precision-cut lung slices assessed as effect on LPS/IFNgamma-induced HDAC3 gene expression at 1 to 10 uM preincubated for 20 hrs followed by LPS/IFNgamma stimulation and measured after 4 hrs by RT-qPCR analysis; format: functional, tissue-based; conditions: dose 1-10 µM, time 24.0 hrs
[11] = test system: Lung; assay: Antiinflammatory activity in C57bl/6 mouse precision-cut lung slices assessed as effect on LPS/IFNgamma-induced HDAC3 expression at 1 to 10 uM preincubated for 20 hrs followed by LPS/IFNgamma stimulation and measured after 4 hrs by Western blot analysis; format: functional, tissue-based; conditions: dose 1-10 µM, time 24.0 hrs
[12] = test system: RAW264.7; assay: Antiinflammatory activity in mouse RAW264.7 cells assessed as effect on LPS/IFNgamma-induced TNFalpha gene expression at 1 uM preincubated for 20 hrs followed by LPS/IFNgamma stimulation and measured after 4 hrs by RT-qPCR analysis; format: functional, cell-based; conditions: time 24.0 hrs; outline: as §3
[13] = molecular target: T1, Histone deacetylase 3 (Mus musculus); assay: Inhibition of HDAC3 in mouse RAW264.7 cells assessed as effect on histone H3 acetylation measured after 20 hrs by Western blot analysis; format: cell-based; outline: as §2
[14] = test system: HBE; assay: Antiinflammatory activity in HBE cells assessed as effect on LPS/IFNgamma-induced IL-10 gene expression at 2 uM […] by RT-qPCR analysis; format: functional, cell-based; conditions: Homo sapiens; outline: as §1
[15] = molecular target: T1, Histone deacetylase 3 (Mus musculus); assay: Inhibition of HDAC3 in mouse RAW264.7 cells assessed as effect on LPS/IFNgamma-induced NF-kappaB p65 acetylation level preincubated for 20 hrs followed by LPS/IFNgamma stimulation and measured after 1 hr by Western blot analysis
[16] = molecular target: Histone deacetylase 2 (Mus musculus) (UniProt P70288); assay: Effect on HDAC2 nuclear localization in LPS/IFNgamma-stimulated mouse RAW264.7 cells preincubated for 20 hrs followed by LPS/IFNgamma stimulation and measured after 1 hr by Western blot analysis; format: cell-based
Sequence of Histone deacetylase 2 (Mus musculus) (P70288 whole entry): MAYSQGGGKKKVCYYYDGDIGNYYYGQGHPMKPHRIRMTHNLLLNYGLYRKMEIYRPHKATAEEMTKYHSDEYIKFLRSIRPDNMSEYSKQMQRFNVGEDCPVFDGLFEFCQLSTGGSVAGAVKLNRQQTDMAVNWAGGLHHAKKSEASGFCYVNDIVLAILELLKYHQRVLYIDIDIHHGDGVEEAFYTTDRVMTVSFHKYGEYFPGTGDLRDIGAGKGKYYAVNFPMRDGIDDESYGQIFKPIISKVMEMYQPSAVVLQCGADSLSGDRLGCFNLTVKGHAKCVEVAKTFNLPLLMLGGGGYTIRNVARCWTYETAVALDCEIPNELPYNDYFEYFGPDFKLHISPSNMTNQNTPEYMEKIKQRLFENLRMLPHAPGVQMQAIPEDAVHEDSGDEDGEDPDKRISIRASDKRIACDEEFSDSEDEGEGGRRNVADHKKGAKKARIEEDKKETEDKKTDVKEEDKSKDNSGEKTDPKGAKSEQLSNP
Outline: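 RAW 264.7 cells treated for 20 h, then 1 h LPS/IFNγ, and fractionated into nuclear and cytosolic parts. Fractions immunoblotted, with PARP-1 and β-actin as internal controls. Densitometry with vehicle control set at 100%. Mean ± SD of 3–4 independent experiments.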

[17] = test system: Lung; assay: Antiinflammatory activity in C57bl/6 mouse precision-cut lung slices assessed as effect on LPS/IFNgamma-induced HDAC2 gene expression at 1 to 10 uM preincubated for 20 hrs followed by LPS/IFNgamma stimulation and measured after 4 hrs by RT-qPCR analysis; format: functional, tissue-based; conditions: dose 1-10 µM, time 24.0 hrs

## Nc1cc(F)ccc1NC(=O)/C=C/c1cnn(C/C=C/c2ccccc2)c1
[1]
  inhibition: inactive
[2]
  Activity: inactive
[3]
  Activity: Non-Toxic
[4]
  inhibition: inactive
[5]
  Activity: inactive
[6]
  inhibition: inactive
[7]
  Activity: inactive
[8]
  Activity: inactive
[9]
  Activity: Active
[10]
  Activity: inactive
[11]
  Activity: inactive
[12]
  Activity: inactive
[13]
  inhibition: inactive
[14]
  Activity: inactive
[15]
  inhibition: inactive
[16]
  Activity: inactive
[17]
  Activity: inactive
